The record followed here is ChEMBL document CHEMBL5096174, “The Natural Alkaloid Berberine Can Reduce the Number of Pseudomonas aeruginosa Tolerant Cells” (2021).

What is called MIC is the smallest concentration in the dilution series that meets the test's criterion for growth inhibition.

In brackets after ≈: the same amount, converted by molar mass. Activity calls are given as the source filed them. Where only a bound is given, the exact number is not on record here.

Experiment [1] in a line: Inhibition of efflux pump in wild type Pseudomonas aeruginosa K767 assessed as fold reduction in CFU count in presence of tobramycin incubated for 24 hrs by ethidium bromide efflux assay relative to tobramycin alone. To be noted: in the assay text read “by planktonic persistence assay” for “by ethidium bromide efflux assay”. The method, boiled down:
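Stationary-phase overnight LB cultures (37 °C) exposed to tobramycin 20xMIC alone or with berberine 80 µg/mL for 24 h at 37 °C. At 0, 7 and 24 h, aliquots PBS-washed, 10-fold serially diluted, plated on antibiotic-free CLED agar. CFU counted after 24 h at 37 °C. Biological duplicate.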

The subject of experiment [2] is Pseudomonas aeruginosa. Nature of the experiment: Bactericidal activity against wild type Pseudomonas aeruginosa K767 assessed as increase in biofilm production at 80 ug/ml incubated overnight by crystal voilet staining based analysis relative to control. The class given is functional. To be noted: dose 80 µg/ml. In outline:
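Biofilms grown overnight at 37 °C in flat-bottom microtiter plates in LB with or without berberine 80 µg/mL. Planktonic OD600 recorded; washed sessile phase stained 15 min with 1% crystal violet, dye taken up in 96% ethanol, OD570 read. Output is OD570/OD600. Run in triplicate.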

Experiment [3] concerns Pseudomonas aeruginosa. Nature of the experiment: Bactericidal activity against Pseudomonas aeruginosa K1525 mexY mutant assessed as increase in biofilm production at 80 ug/ml incubated overnight by crystal voilet staining based analysis relative to control. The experiment is classed as functional. To be noted: dose 80 µg/ml. The method, boiled down:
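Biofilms grown overnight at 37 °C in LB with or without berberine 80 µg/mL in flat-bottom microtiter wells. Planktonic phase removed and its OD600 read. Sessile phase washed with water, stained with 1% crystal violet for 15 min, washed, solubilised in 96% ethanol and read at OD570. Values normalised as OD570/OD600. Triplicate.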

Experiment [4] relates to Pseudomonas aeruginosa. The experiment is described as follows: Bactericidal activity against wild type Pseudomonas aeruginosa K767 persisters assessed as reduction in CFU at 20 times MIC incubated for 24 hrs by planktonic persistance assay. The experiment is classed as functional. The method, boiled down: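 Stationary-phase overnight LB cultures at 37 °C were exposed to tobramycin 20xMIC, alone or with berberine 80 µg/mL, for 24 h at 37 °C. At 0, 7 and 24 h, aliquots were PBS-washed, 10-fold diluted and plated on antibiotic-free CLED agar, and survivor CFUs were counted after 24 h at 37 °C. Mean of two biological replicates ± SD.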

Experiment [5] deals with Pseudomonas aeruginosa. The experiment is described as follows: Bactericidal activity against Pseudomonas aeruginosa K1525 mexY mutant persisters assessed as reduction in CFU at 20 times MIC incubated for 24 hrs by planktonic persistance assay. The experiment is classed as functional. The method, boiled down: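 Stationary-phase (overnight, LB, 37 °C) cultures exposed to tobramycin 20xMIC with or without berberine 80 µg/mL for 24 h at 37 °C. Aliquots taken before exposure and at 24 h, PBS-washed, serially 10-fold diluted and plated on antibiotic-free CLED agar. Surviving CFU counted after 24 h at 37 °C. Biological duplicate.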

Experiment [6] relates to Pseudomonas aeruginosa. The experiment is described as follows: Bactericidal activity against Pseudomonas aeruginosa K1525 mexY mutant assessed as reduction in log increase in tolerant cells at 1000 times MIC measured after 24 hrs. The class given is functional. In outline: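 Biofilms were grown overnight in LB in 35 mm dishes at 37 °C, then held 24 h at 37 °C in LB with tobramycin 1000xMIC, alone or with berberine 80 or 320 µg/mL. Biofilms were detached mechanically at T0 and T24, resuspended in PBS, 10-fold diluted and plated on CLED agar, and CFUs were counted after 24 h at 37 °C. Biological triplicates.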

Experiment [7] deals with Pseudomonas aeruginosa. The experiment is described as follows: Antibacterial activity against Pseudomonas aeruginosa C61 assessed as log reduction of bacterial population measured after 24 hrs. The class given is functional. The method, boiled down:
(§1)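 Overnight LB cultures at 37 °C were exposed to tobramycin 20xMIC, alone or with berberine 80 µg/mL, for 24 h at 37 °C. Aliquots were PBS-washed, serially 10-fold diluted and plated on antibiotic-free CLED agar. CFUs were counted after 24 h at 37 °C, before exposure (T0) and at T24. Biological duplicates.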

Experiment [8] deals with Pseudomonas aeruginosa. Nature of the experiment: Antibacterial activity against wild type Pseudomonas aeruginosa K767 assessed as reduction in bacterial growth rate in presence of berberine. The class given is functional, organism-based. In outline: (§2)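 Overnight LB cultures diluted to OD600 0.1 and shaken at 140 rpm, 37 °C, for 24 h with or without berberine 80 µg/mL. OD600 read at 2, 4, 6, 8 and 24 h. Biological triplicates.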

For experiment [9], the system named is Pseudomonas aeruginosa. Nature of the experiment: Antibacterial activity against Pseudomonas aeruginosa K1525 mexY mutant assessed as reduction in bacterial growth rate in presence of berberine. The experiment is classed as functional, organism-based. The method, boiled down: as §2
Experiment [10] concerns Pseudomonas aeruginosa. The experiment is described as follows: Antibacterial activity against Pseudomonas aeruginosa NC01 cystic fibrosis assessed as reduction in bacterial growth. The experiment is classed as functional.
Experiment [11] concerns Pseudomonas aeruginosa. Nature of the experiment: Antibacterial activity against Pseudomonas aeruginosa NC01 cystic fibrosis assessed as tobramycin MIC in presence of berberine. The class given is functional. The method, boiled down:
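Broth microdilution per CLSI guidelines, tobramycin MIC determined in presence of berberine 80 μg/mL; strains grown in LB. Combination considered synergistic when MIC with berberine was ≥4 times lower than tobramycin alone.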

Experiment [12] has as its system Pseudomonas aeruginosa. The experiment is described as follows: Antibacterial activity against Pseudomonas aeruginosa NC02 cystic fibrosis assessed as reduction in bacterial growth. The class given is functional.
For experiment [13], the system named is Pseudomonas aeruginosa. Nature of the experiment: Antibacterial activity against Pseudomonas aeruginosa NC02 cystic fibrosis assessed as tobramycin MIC in presence of berberine. The class given is functional. The method, boiled down: (§3)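 Tobramycin MIC by CLSI broth microdilution in the presence of berberine 80 µg/mL.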
For experiment [14], the system named is Pseudomonas aeruginosa. Nature of the experiment: Antibacterial activity against Pseudomonas aeruginosa NC04 cystic fibrosis assessed as reduction in bacterial growth. The experiment is classed as functional.
The subject of experiment [15] is Pseudomonas aeruginosa. The experiment is described as follows: Antibacterial activity against Pseudomonas aeruginosa NC04 cystic fibrosis assessed as tobramycin MIC in presence of berberine. The class given is functional. The method, boiled down:
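Broth microdilution per CLSI; tobramycin MIC determined with berberine present at 80 µg/mL. Synergy defined as MIC in presence of berberine ≥4 times lower than tobramycin alone.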

Experiment [16] has as its system Pseudomonas aeruginosa. The experiment is described as follows: Antibacterial activity against Pseudomonas aeruginosa NC06 cystic fibrosis assessed as reduction in bacterial growth. The class given is functional.
Experiment [17] concerns Pseudomonas aeruginosa. Nature of the experiment: Antibacterial activity against Pseudomonas aeruginosa NC06 cystic fibrosis assessed as tobramycin MIC in presence of berberine. The experiment is classed as functional. In outline:
as §3

Experiment [18] deals with Pseudomonas aeruginosa. The experiment is described as follows: Antibacterial activity against Pseudomonas aeruginosa NC10 cystic fibrosis assessed as reduction in bacterial growth. The class given is functional.
For experiment [19], the system named is Pseudomonas aeruginosa. The experiment is described as follows: Antibacterial activity against Pseudomonas aeruginosa NC10 cystic fibrosis assessed as tobramycin MIC in presence of berberine. The class given is functional. The method, boiled down:
as §3

Experiment [20] concerns Pseudomonas aeruginosa. Nature of the experiment: Antibacterial activity against cystic fibrosis isolate Pseudomonas aeruginosa C25 assessed as fold reduction in MIC in presence of berberine by broth microdilution method. The experiment is classed as functional. In outline:
(§4)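 Tobramycin MIC was determined without and with berberine 80 µg/mL by CLSI broth microdilution. The combination was called synergistic when the MIC with berberine was ≥4 times lower than with tobramycin alone.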

Experiment [21] concerns Pseudomonas aeruginosa. The experiment is described as follows: Antibacterial activity against clinical isolate Pseudomonas aeruginosa C54 assessed as fold reduction in MIC in presence of berberine by broth microdilution method. The class given is functional. The method, boiled down: as §4
On the technique in general: Broth dilution looks for growth in wells or tubes with falling amounts of substance.

In experiment [22] the test system is Pseudomonas aeruginosa. The experiment is described as follows: Antibacterial activity against clinical isolate Pseudomonas aeruginosa C59 assessed as fold reduction in MIC in presence of berberine by broth microdilution method. The experiment is classed as functional. The method, boiled down: as §4
Experiment [23] concerns Pseudomonas aeruginosa. The experiment is described as follows: Antibacterial activity against clinical isolate Pseudomonas aeruginosa C84 assessed as fold reduction in MIC in presence of berberine by broth microdilution method. The class given is functional. The method, boiled down:
as §4

Experiment [24] has as its system Pseudomonas aeruginosa. Nature of the experiment: Antibacterial activity against cystic fibrosis isolate Pseudomonas aeruginosa AR48 assessed as fold reduction in MIC in presence of berberine by broth microdilution method. The experiment is classed as functional. The method, boiled down: as §4
For experiment [25], the system named is Pseudomonas aeruginosa. The experiment is described as follows: Antibacterial activity against cystic fibrosis isolate Pseudomonas aeruginosa NC06 assessed as fold reduction in MIC in presence of berberine by broth microdilution method. The experiment is classed as functional. In outline:
as §4

Experiment [26] relates to Pseudomonas aeruginosa. The experiment is described as follows: Antibacterial activity against cystic fibrosis isolate Pseudomonas aeruginosa C25 assessed as log reduction in tolerant cell in presence of berberine by broth microdilution method. The class given is functional. The method, boiled down:
as §1

For experiment [27], the system named is Pseudomonas aeruginosa. Nature of the experiment: Antibacterial activity against cystic fibrosis isolate Pseudomonas aeruginosa C30 assessed as log reduction in tolerant cell in presence of berberine by broth microdilution method. The experiment is classed as functional. The method, boiled down:
as §1

The subject of experiment [28] is Pseudomonas aeruginosa. Nature of the experiment: Antibacterial activity against clinical isolate Pseudomonas aeruginosa C54 assessed as log reduction in tolerant cell in presence of berberine by broth microdilution method. The class given is functional. In outline: as §1
The test system of experiment [29] is Pseudomonas aeruginosa. Nature of the experiment: Antibacterial activity against clinical isolate Pseudomonas aeruginosa C84 assessed as log reduction in tolerant cell in presence of berberine by broth microdilution method. The class given is functional. The method, boiled down: as §1
The test system of experiment [30] is Pseudomonas aeruginosa. Nature of the experiment: Antibacterial activity against cystic fibrosis isolate Pseudomonas aeruginosa NC06 assessed as reduction in tolerant cell in presence of berberine by broth microdilution method. The class given is functional. The method, boiled down:
as §1

`COc1ccc2cc3[n+](cc2c1OC)CCc1cc2c(cc1-3)OCO2` [BERBERINE]: the fold change (FC) in [1] came out at 10. Besides, the Activity was 100% in the experiment with Pseudomonas aeruginosa [2] and 50% in the experiment with Pseudomonas aeruginosa [3].

Regarding `NC[C@H]1O[C@H](O[C@H]2[C@H](O)[C@@H](O[C@H]3O[C@H](CO)[C@@H](O)[C@H](N)[C@H]3O)[C@H](N)C[C@@H]2N)[C@H](N)C[C@@H]1O` [TOBRAMYCIN], the log(activity) with Pseudomonas aeruginosa [4] worked out at 4.11e+07; with Pseudomonas aeruginosa [6], 3; with Pseudomonas aeruginosa [7], 1; with Pseudomonas aeruginosa [26] it was 2.5; in the experiment on Pseudomonas aeruginosa [27] it was 3; in the experiment on Pseudomonas aeruginosa [28] it was 1.5. Moreover, the figures for the “log(activity)” value with Pseudomonas aeruginosa [29] and in the experiment on Pseudomonas aeruginosa [30] were 0.5 and 2, respectively. In addition, in the experiment on Pseudomonas aeruginosa [5], the Activity is 250000 CFU/ml. Also, the result with Pseudomonas aeruginosa [8] and in the experiment on Pseudomonas aeruginosa [9] was Active. Also, the MIC in the experiment with Pseudomonas aeruginosa [10] was 16 µg/mL (≈ 34.2 µM); in the experiment with Pseudomonas aeruginosa [11], 8 µg/mL; in the experiment with Pseudomonas aeruginosa [12] it was 32 µg/mL (≈ 68.4 µM); with Pseudomonas aeruginosa [13], 16 µg/mL; with Pseudomonas aeruginosa [14] it was 0.5 µg/mL (≈ 1.07 µM); in the experiment with Pseudomonas aeruginosa [15], less than 0.125 µg/mL. Besides, the MIC in the experiment on Pseudomonas aeruginosa [16] was found to be 2 µg/mL (≈ 4.28 µM); in the experiment with Pseudomonas aeruginosa [17] it was 0.5 µg/mL; in the experiment on Pseudomonas aeruginosa [18], 1 µg/mL (≈ 2.14 µM); in the experiment on Pseudomonas aeruginosa [19] it was 0.25 µg/mL. Moreover, the “fold change (FC)” value in the experiment on Pseudomonas aeruginosa [20] worked out at 16; in the experiment on Pseudomonas aeruginosa [21], 2; in the experiment on Pseudomonas aeruginosa [22] it was 2; with Pseudomonas aeruginosa [23] it was 4; with Pseudomonas aeruginosa [24], 4; in the experiment on Pseudomonas aeruginosa [25], 4.
